Assays:
Type in all cases: functional
Staphylococcus aureus [1] = assay: Effect on growth in Staphylococcus aureus MN8 at 10.7 mM after 24 hrs (reference value: 100%)
Outline: (§1)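 Test-tube growth assay: 10 ml growth medium (brain heart infusion with 10% fetal bovine serum, MgCl2, L-glutamine) inoculated to 5 × 10^6 CFU/ml from a 24 h 37°C preculture. Compound diluted in medium, or dissolved in methanol with methanol-matched controls. After 24 h at 37°C with 5% CO2, OD600 and viable counts read. Growth given as % of CFU/ml of untreated controls in the same experiment.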

Staphylococcus aureus [2] = assay: microbe, parasite or virus in culture; conditions: 24 h
Staphylococcus aureus [3] = assay: Effect on growth in Staphylococcus aureus MN8 at 0.50 % after 24 hrs (reference value: 100%); outline: as §1
Staphylococcus aureus [4] = assay: Effect on growth in Staphylococcus aureus MN8 at 0.10 % after 24 hrs (reference value: 100%); outline: as §1
Staphylococcus aureus [5] = tested on: Staphylococcus aureus
Staphylococcus aureus [6] = tested on: Staphylococcus aureus; remark: listed apart in the source
Staphylococcus aureus [7] = assay: Effect on growth in Staphylococcus aureus MN8 at 9.0 mM after 24 hrs (reference value: 100%); outline: as §1
Staphylococcus aureus [8] = assay: microbe, parasite or virus in culture; conditions: 24 h; remark: listed apart in the source
Staphylococcus aureus [9] = assay: Effect on growth in Staphylococcus aureus MN8 at 3.75 mM after 24 hrs (reference value: 100%); outline: as §1
Staphylococcus aureus [10] = assay: Effect on growth in Staphylococcus aureus MN8 at 0.75 mM after 24 hrs (reference value: 100%); outline: as §1
Staphylococcus aureus [11] = assay: microbe, parasite or virus in culture; conditions: 24 h; remark: listed apart in the source
Staphylococcus aureus [12] = assay: microbe, parasite or virus in culture; conditions: 24 h; remark: listed apart in the source
Staphylococcus aureus [13] = assay: Effect on growth in Staphylococcus aureus FRI-1187 at 3.00 mM after 24 hrs (reference value: 100%); outline: as §1
Staphylococcus aureus [14] = assay: microbe, parasite or virus in culture; conditions: 24 h; remark: listed apart in the source
Staphylococcus aureus [15] = assay: microbe, parasite or virus in culture; conditions: 24 h; remark: listed apart in the source
Staphylococcus aureus [16] = assay: Effect on growth in Staphylococcus aureus MN8 at 1.00 mM after 24 hrs (reference value: 100%); outline: as §1
Staphylococcus aureus [17] = assay: microbe, parasite or virus in culture; conditions: 24 h; remark: listed apart in the source
Staphylococcus aureus [18] = assay: Effect on growth in Staphylococcus aureus FRI-1187 at 1.50 mM after 24 hrs (reference value: 100%); outline: as §1
Staphylococcus aureus [19] = assay: Effect on growth in Staphylococcus aureus MN8 at 2.00 mM after 24 hrs (reference value: 100%); outline: as §1
Staphylococcus aureus [20] = assay: microbe, parasite or virus in culture; conditions: 24 h; remark: listed apart in the source
Staphylococcus aureus [21] = assay: Effect on growth in Staphylococcus aureus MN8 at 0.67 mM after 24 hrs (reference value: 100%); outline: as §1
Staphylococcus aureus [22] = assay: Effect on growth in Staphylococcus aureus MN8 at 75.00 mM after 24 hrs (reference value: 100%); outline: as §1
Staphylococcus aureus [23] = assay: microbe, parasite or virus in culture; conditions: 24 h; remark: listed apart in the source
Staphylococcus aureus [24] = assay: microbe, parasite or virus in culture; conditions: 24 h; remark: listed apart in the source
Staphylococcus aureus [25] = assay: microbe, parasite or virus in culture; conditions: 28 h
Staphylococcus aureus [26] = assay: microbe, parasite or virus in culture; conditions: 32 h
Staphylococcus aureus [27] = assay: microbe, parasite or virus in culture; conditions: 26 h
Staphylococcus aureus [28] = assay: microbe, parasite or virus in culture; conditions: 32 h; remark: listed apart in the source
Staphylococcus aureus [29] = assay: microbe, parasite or virus in culture; conditions: 32 h; remark: listed apart in the source
Staphylococcus aureus [30] = assay: microbe, parasite or virus in culture; conditions: 26 h; remark: listed apart in the source
Staphylococcus aureus [31] = assay: microbe, parasite or virus in culture; conditions: 24 h; remark: listed apart in the source
Staphylococcus aureus [32] = assay: Effect on growth in Staphylococcus aureus MN8 at 7.50 mM after 24 hrs (reference value: 100%); outline: as §1
Staphylococcus aureus [33] = assay: microbe, parasite or virus in culture; conditions: 24 h; remark: listed apart in the source
Staphylococcus aureus [34] = assay: Effect on growth in Staphylococcus aureus MN8 at 37.50 mM after 24 hrs (reference value: 100%); outline: as §1
Staphylococcus aureus [35] = assay: microbe, parasite or virus in culture; conditions: 24 h; remark: listed apart in the source
Staphylococcus aureus [36] = assay: Effect on growth in Staphylococcus aureus MN8 at 0.20 % after 24 hrs (reference value: 100%); outline: as §1
Staphylococcus aureus [37] = tested on: Staphylococcus aureus; remark: listed apart in the source

With `CCCCCCCCCCCC(=O)NCCOC(=O)C(CC(=O)[O-])S(=O)(=O)[O-].[Na+].[Na+]` (stereo not given) [DISODIUM LAURAMIDO MEA] the Activity (Staphylococcus aureus [1]) was 29.4% and the inhibition at 10700 µM (Staphylococcus aureus [2]) was 0.4%.

In the case of `CC(=O)Nc1ccc(O)cc1` [ACETAMINOPHEN], the Activity (Staphylococcus aureus [3]) is reported as 13.2%, the Activity (Staphylococcus aureus [4]) is reported as 44.2% and the “inhibition (INH)” value (Staphylococcus aureus [5]) is reported as 56.3%. The “inhibition (INH)” value (Staphylococcus aureus [6]) was 10.8%.

Compound `CCCCCCCCCCCCOCCOCCOCCO` has an Activity (Staphylococcus aureus [7]) of 7.3% and an inhibition at 9000 µM (Staphylococcus aureus [8]) of 1%.

`CC(C)=CCC/C(C)=C/CO` [GERANIOL] gave an Activity (Staphylococcus aureus [9]) of 3.9%, an Activity (Staphylococcus aureus [10]) of 19.3% and an inhibition at 750 µM (Staphylococcus aureus [11]) of 0.7%.

In the case of `COc1cc(C(=O)O)ccc1O` [VANILLIC ACID], the Activity (Staphylococcus aureus [4]) is reported as 24.5% and the “inhibition (INH)” value (Staphylococcus aureus [5]) is reported as 38.5%.

With `CC(=O)/C=C/C1=C(C)CCCC1(C)C` [BETA-IONONE] the Activity (Staphylococcus aureus [9]) was 1%, the Activity (Staphylococcus aureus [10]) was 27.1% and the inhibition at 750 µM (Staphylococcus aureus [11]) was 10%.

`Oc1c(Cl)cc(Cl)c(Cl)c1Cc1c(O)c(Cl)cc(Cl)c1Cl` [HEXACHLOROPHENE] was tested, and the inhibition at 1000 µM (Staphylococcus aureus [12]) was 48.1%, the Activity (Staphylococcus aureus [13]) was 35.2% and the inhibition at 3000 µM (Staphylococcus aureus [14]) was 63.5%. The inhibition at 1500 µM (Staphylococcus aureus [15]) was 74.3%, the Activity (Staphylococcus aureus [16]) was 143.81% and the inhibition at 2000 µM (Staphylococcus aureus [17]) was 19.6%. It also gave an Activity (Staphylococcus aureus [18]) of 75% and an Activity (Staphylococcus aureus [19]) of 123.7%.

Work on `Cc1ccc(C(C)C)c(O)c1` [THYMOL] yielded an inhibition at 670 µM (Staphylococcus aureus [20]) of 37.4% and an Activity (Staphylococcus aureus [21]) of 99%.

In the case of `C=CC(=C)CCC=C(C)C` [MYRCENE], the Activity (Staphylococcus aureus [22]) is reported as 76.5%, the inhibition at 75000 µM (Staphylococcus aureus [23]) is reported as 75.2% and the Activity (Staphylococcus aureus [10]) is reported as 110.8%. It also gave an inhibition at 750 µM (Staphylococcus aureus [11]) of 60.3%.

`CCCCCCCCCCCCN(CCC(=O)O)CCC(=O)O` [SODIUM LAURIMINODIPROPIONIC ACID] was tested, and the inhibition at 2200 µM (Staphylococcus aureus [24]) was 1%.

For `Oc1ccc(Cc2ccccc2)cc1`, the inhibition at 1000 µM (Staphylococcus aureus [12]) was 91%, the Activity (Staphylococcus aureus [16]) was 70.2% and the inhibition at 2000 µM (Staphylococcus aureus [17]) was 77.2%. It also gave an Activity (Staphylococcus aureus [19]) of 37.1%.

`CCCCCCCCCCCCOCCOCCOCCOCCO` [LAURETH 4] was tested, and the inhibition at 10000 µM (Staphylococcus aureus [25]) was 2.9%, the inhibition at 2000 µM (Staphylococcus aureus [26]) was 0.1% and the inhibition at 20000 µM (Staphylococcus aureus [27]) was 1.5%. The inhibition at 20000 µM (Staphylococcus aureus [28]) was 0%, the inhibition at 10000 µM (Staphylococcus aureus [29]) was 0% and the inhibition at 2000 µM (Staphylococcus aureus [30]) was 1.7%. It also gave an inhibition at 10000 µM (Staphylococcus aureus [31]) of 0.2%.

With `CC1(O)CCC(C(C)(C)O)CC1` (stereo not given) [TERPIN] the Activity (Staphylococcus aureus [32]) was 124.7%, the inhibition at 7500 µM (Staphylococcus aureus [33]) was 77.9% and the Activity (Staphylococcus aureus [34]) was 118.7%. It also gave an inhibition at 37500 µM (Staphylococcus aureus [35]) of 23.8%.

Work on `CCCCCCCCCCCC(=O)OCC(O)CO` (racemic) [GLYCEROL MONOLAURATE] yielded an Activity (Staphylococcus aureus [1]) of 36.3% and an inhibition at 10700 µM (Staphylococcus aureus [2]) of 5.2%.

In the case of `Nc1ccc(C(=O)O)cc1` [AMINOBENZOIC ACID], the Activity (Staphylococcus aureus [36]) is reported as 11.8% and the “inhibition (INH)” value (Staphylococcus aureus [37]) is reported as 8.6%.

Reference: ChEMBL document CHEMBL1649163, “Surfactants, aromatic and isoprenoid compounds, and fatty acid biosynthesis inhibitors suppress Staphylococcus aureus production of toxic shock syndrome toxin 1” (2009)
